Laboratory results published in the RNAGym collection of RNA variant scans (doi:10.1126/science.aae0568).
This sample holds only a part of the variants without activity.

B1: tRNA (parent)
chain: GUUCCGUUGGCGUAAUGGUAACGCGUCUCCCUCCUAAGGAGAAGACUGCGGGUUCGAGUCCCGUACGGAACG

Variants of: B1
Test: yeast fitness relative to wild type (ratio to wild type); higher = fitter; tRNA-Arg(CCU), competitive growth, 37 C, YPD
In short: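 Variants of the tRNA-Arg(CCU) gene, chemically synthesised with a 3% per-site mutation rate at 69 sites, were placed at the native genomic locus in Saccharomyces cerevisiae. The pooled strains were competed in YPD at 37°C for 24 hours in six parallel replicates. Gene amplicons from the start population and from each end population were read by 100-nucleotide paired-end sequencing. Darwinian fitness relative to wild type came from changes in genotype frequencies; genotypes needed ≥ 100 starting reads, and estimates < 0.5 were set to 0.5.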

Variant | yeast fitness
C5U C29G A57G | 0.655
C5U C33G C55U | ≤ 0.5
C5U C29G A37C C49U C66A | 0.627
C5U C34U A42U | 0.529
C5U C33G C34U G38C U47A | ≤ 0.5
C5U G9A A65G | 0.736
C5U G6U C11U A15G G48C | ≤ 0.5
C5U G6A G44C G63A | ≤ 0.5
C5U C27U C61G | ≤ 0.5
C5U C33U G39A | 0.649
C5U C29U A45U | 0.924
C5U C27U A37C C60A | 0.546
C5U C31U C61A | 0.552
C5U C34U A65U | 0.565
C5U C27U A37C C60A C66U | ≤ 0.5
C5U C27G G39C G52A | ≤ 0.5
C5U C31U C33U C34G A40C G63A | ≤ 0.5
C5U C31G G48C G58A | ≤ 0.5
C5U C61G | 0.771
C5U C61U | 0.971
C5U C33U C49G A65C | ≤ 0.5

Variant | yeast fitness
C5U C55U G67C | ≤ 0.5
C5U G9A A21G C55U | ≤ 0.5
C5U C27U G56A | 0.704
C5U C33G C49A | ≤ 0.5
C5U C49U C61A | ≤ 0.5
C5U G6A C22U G25C | ≤ 0.5
C5U C30G C61U | ≤ 0.5
C5U C49U U64A | ≤ 0.5
C5U C33G A36U | ≤ 0.5
C5U G9A G10C G12A G25A C33G G39A | ≤ 0.5
C5U G9A C34A | 0.704
C5U C61A C66A | ≤ 0.5
C5U C34G A65C | 0.525
C5U C27U A37G A40C U47A | ≤ 0.5
C5U C33U A65G C66A | ≤ 0.5
C5U C30U U47A G67C | 0.542
C5U C29U A43U | 0.89
C5U C31G A45U C62U | 0.629
C5U C29G C30G A65C | ≤ 0.5
C5U C55A C62A | ≤ 0.5
C5U C66G G68C | 0.541

Variant | yeast fitness
C5U C34G A45U | 0.534
C5U C29U A45C C60A | ≤ 0.5
C5U C34A A36G G63A | ≤ 0.5
C5U C31U G39A A57C | 0.574
C5U C31U A57C G58A A69G | ≤ 0.5
C5U C31U G68C | 0.653
C5U G6C G39A A45U C46G A57C | ≤ 0.5
C5U C33A C55U | ≤ 0.5
C5U C29A U35G C46U U54G | ≤ 0.5
C5U C29G C30A U64G A69C | ≤ 0.5
C5U C30U A40U A70C | ≤ 0.5
C5U G6A U35C A36U G38A C46A U54C | ≤ 0.5
C5U C34A A36G | ≤ 0.5
C5U C33G C46A C66A | ≤ 0.5
C5U C33U C61U | 0.632
C5U C30U C34G G38C A65C | ≤ 0.5
C5U C29U A43G G48C C55A | ≤ 0.5
C5U C34U A69U | 0.59
C5U C62A | 0.649
C5U C62G | 0.702
C5U C30G G56C | ≤ 0.5

Variant | yeast fitness
C5U C30U A37G | 0.64
C5U C31U G48C | 0.682
C5U C30G G51C G56U | ≤ 0.5
C5U C30U C49G | 0.62
C5U C31G G51C | 0.572
C5U G9A C62U | 0.995
C5U C29G G63A | ≤ 0.5
C5U C34G C55A G63C | ≤ 0.5
C5U C31U G41A | 0.831
C5U C49U A65U | 0.644
C5U C49U A65C | 0.745
C5U C30A A65C | 0.703
C5U G6C U19C G25C U28G C62A | 0.747
C5U C46G G52C C62G C66U | ≤ 0.5
C5U C29A A65C | ≤ 0.5
C5U C27U U28G C33G A36G | ≤ 0.5
C5U G9A A21G U53A | ≤ 0.5
C5U C34G A45C C66G | ≤ 0.5
C5U C27G U32A | 0.561
C5U G6C A36C G48C C62U | 0.546
C5U G9A C34U C46G C49U | 0.513
